# Assay results published in ChEMBL document CHEMBL3102784, “Salicylanilide diethyl phosphates: synthesis, antimicrobial activity and cytotoxicity” (Bioorg Med Chem, 2014).
# Active and inactive are the calls of the source. The calls are words filed in the database; no cut-off is given here.
# Experiments:
# [1] = tested on: Trichophyton mentagrophytes; assay: Antifungal activity against Trichophyton mentagrophytes 445 after 72 hrs by broth microdilution method; type: functional; settings: Trichophyton mentagrophytes, 445, 72 h
# Outline: (§1)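 Filamentous dermatophyte tested by broth microdilution in RPMI 1640 with glutamine, fluconazole as reference. Value expressed as IC50 relative to growth control. Read at 72 and 120 h.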
# Candida albicans [2] = assay: Antifungal activity against Candida albicans ATCC 44859 after 24 hrs by broth microdilution method; type: functional; settings: ATCC 44859, 24 h
# Outline: (§2)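 Broth microdilution in RPMI 1640 with glutamine, fluconazole as reference. For yeasts, MIC is ≥80% growth reduction (IC80) versus control. For filamentous fungi, the value is expressed as IC50. Readings at 24 and 48 h.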
# Nakaseomyces glabratus = assay: Antifungal activity against Candida glabrata 20/I at 500 micromol/L after 24 to 48 hrs by broth microdilution method; type: functional, organism-based; outline: as §2
# Pichia kudriavzevii [3] = assay: Antifungal activity against Candida krusei E28 after 24 hrs by broth microdilution method; type: functional; settings: E28, 24 h; outline: as §2
# [4] = tested on: Trichophyton mentagrophytes; assay: Antifungal activity against Trichophyton mentagrophytes 445 after 120 hrs by broth microdilution method; type: functional; settings: Trichophyton mentagrophytes, 445, 120 h; outline: as §1
# Mycobacterium avium [5] = assay: Antimycobacterial activity against isoniazid, rifampicin, ethambutol and ofloxacin-resistant Mycobacterium avium My 330/88 after 14 days; type: functional; settings: My 330/88, 336 h
# Outline: (§3)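 Micromethod MIC in Šula's semisynthetic medium at 37 °C. Compounds added in DMSO at 1000 down to 0.032 µmol/L. Isoniazid standard in sterile water at 0.5–250 µmol/L. Inocula: H37Rv 10^3, M. avium 10^5, M. kansasii 10^4. Read at 14 and 21 d, plus 7 d for M. kansasii.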
# Aspergillus fumigatus [6] = assay: Antifungal activity against Aspergillus fumigatus 231 after 48 hrs by broth microdilution method; type: functional; settings: Aspergillus fumigatus, 231, 48 h; outline: as §2
# Staphylococcus aureus [7] = assay: Antibacterial activity against Staphylococcus aureus CCM 4516/08 after 48 hrs by broth microdilution method; type: functional; settings: CCM 4516/08, 48 h
# Outline: (§4)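 Broth microdilution in Mueller–Hinton broth, compounds dissolved in DMSO, tested over a dilution series from 500 downward. MIC taken as ≥95% growth reduction (IC95) versus drug-free control. Benzylpenicillin comparator. Readings at 24 and 48 h.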
# Pseudomonas aeruginosa = assay: Antibacterial activity against Pseudomonas aeruginosa CCM 1961 at 500 micromol/L after 24 to 48 hrs by broth microdilution method; type: functional, organism-based; outline: as §4
# Mycobacterium kansasii [8] = assay: Antimycobacterial activity against Mycobacterium kansasii 6509/96 after 14 days; type: functional; settings: 6509/96, 336 h; outline: as §3
# Pichia kudriavzevii [9] = assay: Antifungal activity against Candida krusei E28 after 48 hrs by broth microdilution method; type: functional; settings: E28, 48 h; outline: as §2
# Mycobacterium kansasii [10] = assay: Antimycobacterial activity against Mycobacterium kansasii My 235/80 after 14 days; type: functional; settings: My 235/80, 336 h; outline: as §3
# Klebsiella pneumoniae [11] = assay: Antibacterial activity against ESBL-positive Klebsiella pneumoniae J 14368/08 at 500 micromol/L after 24 to 48 hrs by broth microdilution method; type: functional, organism-based; outline: as §4
# Staphylococcus aureus [12] = assay: Antibacterial activity against Staphylococcus aureus CCM 4516/08 after 24 hrs by broth microdilution method; type: functional; settings: CCM 4516/08, 24 h; outline: as §4
# Aspergillus fumigatus [13] = assay: Antifungal activity against Aspergillus fumigatus 231 after 24 hrs by broth microdilution method; type: functional; settings: Aspergillus fumigatus, 231, 24 h; outline: as §2
# Lichtheimia corymbifera [14] = assay: Antifungal activity against Absidia corymbifera 272 after 48 hrs by broth microdilution method; type: functional; settings: Lichtheimia corymbifera, 272, 48 h; outline: as §2
# Klebsiella pneumoniae [15] = assay: Antibacterial activity against Klebsiella pneumoniae D 11750/08 at 500 micromol/L after 24 to 48 hrs by broth microdilution method; type: functional, organism-based; outline: as §4
# Mycobacterium kansasii [16] = assay: Antimycobacterial activity against Mycobacterium kansasii 6509/96 after 21 days; type: functional; settings: 6509/96, 504 h; outline: as §3
# Mycobacterium kansasii [17] = assay: Antimycobacterial activity against Mycobacterium kansasii My 235/80 after 21 days; type: functional; settings: My 235/80, 504 h; outline: as §3
# [18] = tested on: Staphylococcus epidermidis; assay: Antibacterial activity against Staphylococcus epidermidis H 6966/08 after 48 hrs by broth microdilution method; type: functional; settings: H 6966/08, 48 h; outline: as §4
# Staphylococcus aureus [19] = assay: Antibacterial activity against methicillin-resistant Staphylococcus aureus H 5996/08 after 48 hrs by broth microdilution method; type: functional; settings: H 5996/08, 48 h; outline: as §4
# Staphylococcus aureus [20] = assay: Antibacterial activity against methicillin-resistant Staphylococcus aureus H 5996/08 after 24 hrs by broth microdilution method; type: functional; settings: H 5996/08, 24 h; outline: as §4
# Trichosporon asahii [21] = assay: Antifungal activity against Trichosporon asahii 1188 after 48 hrs by broth microdilution method; type: functional; settings: Trichosporon asahii, 1188, 48 h; outline: as §2
# Mycobacterium kansasii [22] = assay: Antimycobacterial activity against Mycobacterium kansasii My 235/80 after 7 days; type: functional; settings: My 235/80, 168 h; outline: as §3
# Mycobacterium avium [23] = assay: Antimycobacterial activity against isoniazid, rifampicin, ethambutol and ofloxacin-resistant Mycobacterium avium My 330/88 after 21 days; type: functional; settings: My 330/88, 504 h; outline: as §3
# HepG2 = assay: Cytotoxicity against human HepG2 cells after 24 hrs by CellTiter assay; type: cell-based; settings: HepG2, 24 h
# Outline: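 HepG2 cells (passage 27–33) in MEM with 10% FBS, L-glutamine and NEAA, seeded at 1×10^4 per well. Treated next day with compounds at 0.1–100 µM (or 0.1–25 µmol/L), triplicates, <1% DMSO, for 24 h at 37 °C, 5% CO2. MTS reagent added for 2 h, absorbance read at 490 nm. IC50 taken against untreated (100%) and 10% DMSO (0%) controls.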
# Trichosporon asahii [24] = assay: Antifungal activity against Trichosporon asahii 1188 after 24 hrs by broth microdilution method; type: functional; settings: Trichosporon asahii, 1188, 24 h; outline: as §2
# Candida tropicalis = assay: Antifungal activity against Candida tropicalis 156 at 500 micromol/L after 24 to 48 hrs by broth microdilution method; type: functional, organism-based; outline: as §2
# [25] = tested on: Mycobacterium tuberculosis; assay: Antimycobacterial activity against Mycobacterium tuberculosis H37Rv My 331/88 after 21 days; type: functional; settings: H37Rv My 331/88, 504 h; outline: as §3
# Enterococcus sp. = assay: Antibacterial activity against Enterococcus sp. J 14365/08 at 500 micromol/L after 24 to 48 hrs by broth microdilution method; type: functional, organism-based; outline: as §4
# Mycobacterium kansasii [26] = assay: Antimycobacterial activity against Mycobacterium kansasii 6509/96 after 7 days; type: functional; settings: 6509/96, 168 h; outline: as §3
# [27] = tested on: Mycobacterium tuberculosis; assay: Antimycobacterial activity against Mycobacterium tuberculosis H37Rv My 331/88 after 14 days; type: functional; settings: H37Rv My 331/88, 336 h; outline: as §3
# Lichtheimia corymbifera [28] = assay: Antifungal activity against Absidia corymbifera 272 after 24 hrs by broth microdilution method; type: functional; settings: Lichtheimia corymbifera, 272, 24 h; outline: as §2
# Candida albicans [29] = assay: Antifungal activity against Candida albicans ATCC 44859 after 48 hrs by broth microdilution method; type: functional; settings: ATCC 44859, 48 h; outline: as §2
# Escherichia coli = assay: Antibacterial activity against Escherichia coli CCM 4517 at 500 micromol/L after 24 to 48 hrs by broth microdilution method; type: functional, organism-based; outline: as §4
# [30] = tested on: Staphylococcus epidermidis; assay: Antibacterial activity against Staphylococcus epidermidis H 6966/08 after 24 hrs by broth microdilution method; type: functional; settings: H 6966/08, 24 h; outline: as §4
smiles,measurement,setting,value
CCOP(=O)(OCC)Oc1ccc(Br)cc1C(=O)Nc1cccc(C(F)(F)F)c1,MIC50,[1],62.5 µM
same,MIC80,Candida albicans [2],> 500 µM
same,Activity,Nakaseomyces glabratus,inactive
same,MIC80,Pichia kudriavzevii [3],> 500 µM
same,MIC50,[4],62.5 µM
same,MIC,Mycobacterium avium [5],16 µM
same,MIC50,Aspergillus fumigatus [6],> 500 µM
same,MIC95,Staphylococcus aureus [7],7.81 µM
same,Activity,Pseudomonas aeruginosa,inactive
same,MIC,Mycobacterium kansasii [8],8 µM
same,MIC80,Pichia kudriavzevii [9],> 500 µM
same,MIC,Mycobacterium kansasii [10],4 µM
same,Activity,Klebsiella pneumoniae [11],inactive
same,MIC95,Staphylococcus aureus [12],7.81 µM
same,MIC50,Aspergillus fumigatus [13],> 500 µM
same,MIC50,Lichtheimia corymbifera [14],> 500 µM
same,Activity,Klebsiella pneumoniae [15],inactive
same,MIC,Mycobacterium kansasii [16],8 µM
same,MIC,Mycobacterium kansasii [17],8 µM
same,MIC95,[18],7.81 µM
same,MIC95,Staphylococcus aureus [19],15.6 µM
same,MIC95,Staphylococcus aureus [20],15.6 µM
same,MIC80,Trichosporon asahii [21],> 500 µM
same,MIC,Mycobacterium kansasii [22],4 µM
same,MIC,Mycobacterium avium [23],16 µM
same,IC50,HepG2,1.84 µM
same,MIC80,Trichosporon asahii [24],> 500 µM
same,Activity,Candida tropicalis,inactive
same,MIC,[25],2 µM
same,Activity,Enterococcus sp.,inactive
same,MIC,Mycobacterium kansasii [26],4 µM
same,MIC,[27],2 µM
same,MIC50,Lichtheimia corymbifera [28],> 500 µM
same,MIC80,Candida albicans [29],> 500 µM
same,Activity,Escherichia coli,inactive
same,MIC95,[30],7.81 µM
CCOP(=O)(OCC)Oc1cc(Cl)ccc1C(=O)Nc1cccc(Cl)c1,MIC50,[1],> 500 µM
same,MIC80,Candida albicans [2],> 500 µM
same,Activity,Nakaseomyces glabratus,inactive
same,MIC80,Pichia kudriavzevii [3],> 500 µM
same,MIC50,[4],> 500 µM
same,MIC,Mycobacterium avium [5],16 µM
same,MIC50,Aspergillus fumigatus [6],> 500 µM
same,MIC95,Staphylococcus aureus [7],500 µM
same,Activity,Pseudomonas aeruginosa,inactive
same,MIC,Mycobacterium kansasii [8],8 µM
same,MIC80,Pichia kudriavzevii [9],> 500 µM
same,MIC,Mycobacterium kansasii [10],8 µM
same,Activity,Klebsiella pneumoniae [11],inactive
same,MIC95,Staphylococcus aureus [12],500 µM
same,MIC50,Aspergillus fumigatus [13],> 500 µM
same,MIC50,Lichtheimia corymbifera [14],> 500 µM
same,Activity,Klebsiella pneumoniae [15],inactive
same,MIC,Mycobacterium kansasii [16],8 µM
same,MIC,Mycobacterium kansasii [17],8 µM
same,MIC95,[18],500 µM
same,MIC95,Staphylococcus aureus [19],500 µM
same,MIC95,Staphylococcus aureus [20],500 µM
same,MIC80,Trichosporon asahii [21],> 500 µM
same,MIC,Mycobacterium kansasii [22],4 µM
same,MIC,Mycobacterium avium [23],16 µM
same,IC50,HepG2,9.57 µM
same,MIC80,Trichosporon asahii [24],> 500 µM
same,Activity,Candida tropicalis,inactive
same,MIC,[25],8 µM
same,Activity,Enterococcus sp.,inactive
same,MIC,Mycobacterium kansasii [26],8 µM
same,MIC,[27],4 µM
same,MIC50,Lichtheimia corymbifera [28],> 500 µM
same,MIC80,Candida albicans [29],> 500 µM
same,Activity,Escherichia coli,inactive
same,MIC95,[30],250 µM
CC1(C)S[C@@H]2[C@H](NC(=O)Cc3ccccc3)C(=O)N2[C@H]1C(=O)O [PENICILLIN G],MIC95,Staphylococcus aureus [7],0.98 µM
same,MIC95,Staphylococcus aureus [12],0.98 µM
same,MIC95,[18],250 µM
same,MIC95,Staphylococcus aureus [19],125 µM
same,MIC95,Staphylococcus aureus [20],62.5 µM
same,MIC95,[30],250 µM
CCOP(=O)(OCC)Oc1cc(Cl)ccc1C(=O)Nc1cccc(Br)c1,MIC50,[1],> 500 µM
same,MIC80,Candida albicans [2],> 500 µM
same,Activity,Nakaseomyces glabratus,inactive
same,MIC80,Pichia kudriavzevii [3],> 500 µM
same,MIC50,[4],> 500 µM
same,MIC,Mycobacterium avium [5],16 µM
same,MIC50,Aspergillus fumigatus [6],> 500 µM
same,MIC95,Staphylococcus aureus [7],500 µM
same,Activity,Pseudomonas aeruginosa,inactive
same,MIC,Mycobacterium kansasii [8],8 µM
same,MIC80,Pichia kudriavzevii [9],> 500 µM
same,MIC,Mycobacterium kansasii [10],8 µM
same,Activity,Klebsiella pneumoniae [11],inactive
same,MIC95,Staphylococcus aureus [12],125 µM
same,MIC50,Aspergillus fumigatus [13],> 500 µM
same,MIC50,Lichtheimia corymbifera [14],> 500 µM
same,Activity,Klebsiella pneumoniae [15],inactive
same,MIC,Mycobacterium kansasii [16],8 µM
same,MIC,Mycobacterium kansasii [17],8 µM
same,MIC95,[18],250 µM
same,MIC95,Staphylococcus aureus [19],500 µM
same,MIC95,Staphylococcus aureus [20],250 µM
same,MIC80,Trichosporon asahii [21],> 500 µM
same,MIC,Mycobacterium kansasii [22],4 µM
same,MIC,Mycobacterium avium [23],16 µM
same,IC50,HepG2,8.07 µM
same,MIC80,Trichosporon asahii [24],> 500 µM
same,Activity,Candida tropicalis,inactive
same,MIC,[25],4 µM
same,Activity,Enterococcus sp.,inactive
same,MIC,Mycobacterium kansasii [26],8 µM
same,MIC,[27],4 µM
same,MIC50,Lichtheimia corymbifera [28],> 500 µM
same,MIC80,Candida albicans [29],> 500 µM
same,Activity,Escherichia coli,inactive
same,MIC95,[30],125 µM
